Reference: ChEMBL document CHEMBL4382192, “Discovery of a potent dual ALK and EGFR T790M inhibitor” (Eur J Med Chem, 2017)

Legend:
[1] = target: Bone morphogenetic protein receptor type-1A (Homo sapiens) (UniProt P36894); assay: Binding affinity to wild-type human partial length BMPR1A (Q214 to I532 residues) expressed in bacterial expression system assessed as residual binding level at 1 uM by Kinomescan method relative to control
[2] = target: Serine/threonine-protein kinase STK11 (Homo sapiens) (UniProt Q15831); assay: Binding affinity to wild-type human full length LKB1 (M1 to Q433 residues) expressed in bacterial expression system assessed as residual binding level at 1 uM by Kinomescan method relative to control
Summary of the method: (§1)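 Single-point kinome-wide KINOMEscan binding panel, test compound at 1 μM, run by the provider's standard protocol.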

[3] = target: Receptor tyrosine-protein kinase erbB-3 (Homo sapiens) (UniProt P21860); assay: Binding affinity to wild-type human partial length ERBB3 (G684 to A987 residues) expressed in mammalian expression system assessed as residual binding level at 1 uM by Kinomescan method relative to control
[4] = target: Testis-specific serine/threonine-protein kinase 3 (Homo sapiens) (UniProt Q96PN8); assay: Binding affinity to wild-type human full length TSSK3 (M1 to T268 residues) expressed in mammalian expression system assessed as residual binding level at 1 uM by Kinomescan method relative to control
[5] = target: Serine/threonine-protein kinase Sgk2 (Homo sapiens) (UniProt Q9HBY8); assay: Binding affinity to wild-type human partial length SGK2 (L54 to C427 residues) expressed in mammalian expression system assessed as residual binding level at 1 uM by Kinomescan method relative to control
[6] = tested on: Hepatocyte growth factor receptor (Homo sapiens), P08581 [Y1235D]; assay: Binding affinity to human partial length MET Y1235D mutant (D1010 to S1367 residues) expressed in bacterial expression system assessed as residual binding level at 1 uM by Kinomescan method relative to control
Summary of the method: (§2)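 Kinome-wide selectivity panel run by the KINOMEscan method, with the test compound at a single concentration of 1 μM. Wild-type and mutant kinases were profiled in the same screen.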

[7] = target: Serine/threonine-protein kinase MRCK alpha (Homo sapiens) (UniProt Q5VT25); assay: Binding affinity to wild-type human partial length MRCKA (L57 to V418 residues) expressed in bacterial expression system assessed as residual binding level at 1 uM by Kinomescan method relative to control
[8] = tested on: Epidermal growth factor receptor (Homo sapiens), P00533 [L858R]; assay: Binding affinity to human partial length EGFR L858R mutant (R669 to V1011 residues) expressed in bacterial expression system assessed as residual binding level at 1 uM by Kinomescan method relative to control; summary of the method: as §2
[9] = tested on: Serine/threonine-protein kinase B-raf (Homo sapiens), P15056 [V600E]; assay: Binding affinity to human partial length BRAF V600E mutant (S429 to E741 residues) expressed in mammalian expression system assessed as residual binding level at 1 uM by Kinomescan method relative to control
[10] = target: Dual specificity tyrosine-phosphorylation-regulated kinase 1A (Homo sapiens) (UniProt Q13627); assay: Binding affinity to wild-type human partial length DYRK1A (H129 to S509 residues) expressed in mammalian expression system assessed as residual binding level at 1 uM by Kinomescan method relative to control
[11] = target: Wee1-like protein kinase (Homo sapiens) (UniProt P30291); assay: Binding affinity to wild-type human partial length WEE1 (M291 to K575 residues) expressed in bacterial expression system assessed as residual binding level at 1 uM by Kinomescan method relative to control
[12] = target: Dual specificity mitogen-activated protein kinase kinase 4 (Homo sapiens) (UniProt P45985); assay: Binding affinity to wild-type human partial length MEK4 (S84 to D399 residues) expressed in mammalian expression system assessed as residual binding level at 1 uM by Kinomescan method relative to control
[13] = target: Insulin receptor-related protein (Homo sapiens) (UniProt P14616); assay: Binding affinity to wild-type human partial length INSRR (R950 to E1278 residues) expressed in bacterial expression system assessed as residual binding level at 1 uM by Kinomescan method relative to control
[14] = target: Proto-oncogene tyrosine-protein kinase receptor Ret (Homo sapiens) (UniProt P07949); assay: Binding affinity to wild-type human partial length RET (E713 to D1014 residues) expressed in bacterial expression system assessed as residual binding level at 1 uM by Kinomescan method relative to control
[15] = target: Ephrin type-B receptor 2 (Homo sapiens) (UniProt P29323); assay: Binding affinity to wild-type human partial length EPHB2 (I597 to L902 residues) expressed in bacterial expression system assessed as residual binding level at 1 uM by Kinomescan method relative to control
[16] = target: Ribosomal protein S6 kinase alpha-2 (Homo sapiens) (UniProt Q15349); assay: Binding affinity to wild-type human partial length N-terminal RSK3 kinase domain 1 (M1 to Q385 residues) expressed in bacterial expression system assessed as residual binding level at 1 uM by Kinomescan method relative to control
[17] = target: Mitogen-activated protein kinase kinase kinase 5 (Homo sapiens) (UniProt Q99683); assay: Binding affinity to wild-type human partial length ASK1 (E648 to S964 residues) expressed in bacterial expression system assessed as residual binding level at 1 uM by Kinomescan method relative to control
[18] = target: Mitogen-activated protein kinase 1 (Homo sapiens) (UniProt P28482); assay: Binding affinity to wild-type human full length ERK2 (M1 to S360 residues) expressed in bacterial expression system assessed as residual binding level at 1 uM by Kinomescan method relative to control; summary of the method: as §1
[19] = target: Death-associated protein kinase 1 (Homo sapiens) (UniProt P53355); assay: Binding affinity to wild-type human partial length DAPK1 (M1 to F296 residues) expressed in bacterial expression system assessed as residual binding level at 1 uM by Kinomescan method relative to control
Activated CDC42 kinase 1 = Activated CDC42 kinase 1 (Homo sapiens, UniProt Q07912); assay: Inhibition of recombinant GST-tagged human TNK2 catalytic/cytoplasmic domain (110 to 476 residues) expressed in baculovirus expression system by LanthaScreen assay
[20] = target: Cyclin-G-associated kinase (Homo sapiens) (UniProt O14976); assay: Binding affinity to wild-type human partial length GAK (G13 to Y338 residues) expressed in bacterial expression system assessed as residual binding level at 1 uM by Kinomescan method relative to control
[21] = target: Calcium/calmodulin-dependent protein kinase type 1D (Homo sapiens) (UniProt Q8IU85); assay: Binding affinity to wild-type human partial length CAMK1D (M1 to K299 residues) expressed in bacterial expression system assessed as residual binding level at 1 uM by Kinomescan method relative to control
[22] = target: Myosin light chain kinase family member 4 (Homo sapiens) (UniProt Q86YV6); assay: Binding affinity to wild-type human partial length MYLK4 (V79 to S380 residues) expressed in bacterial expression system assessed as residual binding level at 1 uM by Kinomescan method relative to control
[23] = target: Serine/threonine-protein kinase MRCK beta (Homo sapiens) (UniProt Q9Y5S2); assay: Binding affinity to wild-type human partial length MRCKB (L56 to S417 residues) expressed in bacterial expression system assessed as residual binding level at 1 uM by Kinomescan method relative to control

Chain of Death-associated protein kinase 1 (Homo sapiens) (P53355 whole entry, looked up, the tested form may be a part): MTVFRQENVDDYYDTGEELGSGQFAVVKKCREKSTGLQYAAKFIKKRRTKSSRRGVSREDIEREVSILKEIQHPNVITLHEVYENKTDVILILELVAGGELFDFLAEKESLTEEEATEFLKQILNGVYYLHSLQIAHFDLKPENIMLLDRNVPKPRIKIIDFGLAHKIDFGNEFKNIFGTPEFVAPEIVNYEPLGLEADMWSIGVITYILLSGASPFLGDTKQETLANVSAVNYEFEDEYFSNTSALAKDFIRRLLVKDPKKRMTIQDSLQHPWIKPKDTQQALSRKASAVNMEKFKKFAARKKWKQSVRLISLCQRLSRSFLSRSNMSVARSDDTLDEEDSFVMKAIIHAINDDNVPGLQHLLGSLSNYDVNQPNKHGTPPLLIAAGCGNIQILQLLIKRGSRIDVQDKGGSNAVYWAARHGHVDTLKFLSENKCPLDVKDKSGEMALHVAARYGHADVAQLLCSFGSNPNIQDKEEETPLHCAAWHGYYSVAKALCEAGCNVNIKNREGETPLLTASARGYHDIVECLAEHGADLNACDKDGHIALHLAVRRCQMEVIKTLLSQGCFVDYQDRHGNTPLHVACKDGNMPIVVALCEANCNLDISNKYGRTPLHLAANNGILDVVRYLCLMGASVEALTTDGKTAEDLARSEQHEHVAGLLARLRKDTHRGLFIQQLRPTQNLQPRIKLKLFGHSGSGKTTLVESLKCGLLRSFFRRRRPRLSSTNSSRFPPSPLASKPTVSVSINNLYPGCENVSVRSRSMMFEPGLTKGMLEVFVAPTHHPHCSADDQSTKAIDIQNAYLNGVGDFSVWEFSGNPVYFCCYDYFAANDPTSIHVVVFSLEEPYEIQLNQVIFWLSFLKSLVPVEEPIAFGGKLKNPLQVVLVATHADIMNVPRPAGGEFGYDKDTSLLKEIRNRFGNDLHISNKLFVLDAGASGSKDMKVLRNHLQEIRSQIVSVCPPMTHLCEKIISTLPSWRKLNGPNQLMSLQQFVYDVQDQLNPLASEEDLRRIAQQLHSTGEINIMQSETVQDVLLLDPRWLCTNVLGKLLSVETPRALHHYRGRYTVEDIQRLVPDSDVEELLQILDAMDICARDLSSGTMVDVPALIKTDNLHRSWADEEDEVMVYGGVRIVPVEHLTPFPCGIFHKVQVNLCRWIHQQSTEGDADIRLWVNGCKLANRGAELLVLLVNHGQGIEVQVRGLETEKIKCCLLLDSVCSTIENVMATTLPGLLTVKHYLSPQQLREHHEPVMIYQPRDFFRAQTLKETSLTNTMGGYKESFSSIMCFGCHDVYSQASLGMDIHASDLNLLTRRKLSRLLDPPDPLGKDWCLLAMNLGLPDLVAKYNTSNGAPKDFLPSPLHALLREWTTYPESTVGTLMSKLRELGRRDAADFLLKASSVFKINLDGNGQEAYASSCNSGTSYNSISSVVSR
Chain of Calcium/calmodulin-dependent protein kinase type 1D (Homo sapiens) (Q8IU85 whole entry, looked up, the tested form may be a part): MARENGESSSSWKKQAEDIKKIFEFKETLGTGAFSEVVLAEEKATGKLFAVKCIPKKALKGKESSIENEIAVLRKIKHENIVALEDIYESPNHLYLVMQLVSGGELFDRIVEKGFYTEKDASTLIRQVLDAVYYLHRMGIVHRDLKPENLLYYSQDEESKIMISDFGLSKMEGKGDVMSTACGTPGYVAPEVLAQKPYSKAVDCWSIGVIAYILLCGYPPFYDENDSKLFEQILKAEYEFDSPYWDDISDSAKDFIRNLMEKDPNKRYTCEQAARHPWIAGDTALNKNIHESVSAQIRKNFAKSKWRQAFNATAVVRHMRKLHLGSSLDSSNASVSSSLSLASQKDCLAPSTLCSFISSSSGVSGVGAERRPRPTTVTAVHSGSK
Chain of Bone morphogenetic protein receptor type-1A (Homo sapiens) (P36894 whole entry, the tested form may be a part): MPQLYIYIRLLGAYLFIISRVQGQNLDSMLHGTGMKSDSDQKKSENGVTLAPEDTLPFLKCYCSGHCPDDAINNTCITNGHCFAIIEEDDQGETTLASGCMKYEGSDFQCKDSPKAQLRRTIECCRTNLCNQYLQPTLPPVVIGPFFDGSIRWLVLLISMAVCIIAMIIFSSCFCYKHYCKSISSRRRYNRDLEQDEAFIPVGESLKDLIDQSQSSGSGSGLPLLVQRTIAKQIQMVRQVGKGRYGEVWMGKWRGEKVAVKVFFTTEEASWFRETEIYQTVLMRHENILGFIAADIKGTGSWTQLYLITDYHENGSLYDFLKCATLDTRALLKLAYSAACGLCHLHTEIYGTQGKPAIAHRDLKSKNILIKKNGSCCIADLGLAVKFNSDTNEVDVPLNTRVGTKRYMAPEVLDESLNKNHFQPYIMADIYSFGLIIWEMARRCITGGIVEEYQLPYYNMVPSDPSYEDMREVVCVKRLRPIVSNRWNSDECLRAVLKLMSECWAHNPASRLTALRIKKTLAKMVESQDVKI
Chain of Wee1-like protein kinase (Homo sapiens) (P30291 whole entry, looked up, the tested form may be a part): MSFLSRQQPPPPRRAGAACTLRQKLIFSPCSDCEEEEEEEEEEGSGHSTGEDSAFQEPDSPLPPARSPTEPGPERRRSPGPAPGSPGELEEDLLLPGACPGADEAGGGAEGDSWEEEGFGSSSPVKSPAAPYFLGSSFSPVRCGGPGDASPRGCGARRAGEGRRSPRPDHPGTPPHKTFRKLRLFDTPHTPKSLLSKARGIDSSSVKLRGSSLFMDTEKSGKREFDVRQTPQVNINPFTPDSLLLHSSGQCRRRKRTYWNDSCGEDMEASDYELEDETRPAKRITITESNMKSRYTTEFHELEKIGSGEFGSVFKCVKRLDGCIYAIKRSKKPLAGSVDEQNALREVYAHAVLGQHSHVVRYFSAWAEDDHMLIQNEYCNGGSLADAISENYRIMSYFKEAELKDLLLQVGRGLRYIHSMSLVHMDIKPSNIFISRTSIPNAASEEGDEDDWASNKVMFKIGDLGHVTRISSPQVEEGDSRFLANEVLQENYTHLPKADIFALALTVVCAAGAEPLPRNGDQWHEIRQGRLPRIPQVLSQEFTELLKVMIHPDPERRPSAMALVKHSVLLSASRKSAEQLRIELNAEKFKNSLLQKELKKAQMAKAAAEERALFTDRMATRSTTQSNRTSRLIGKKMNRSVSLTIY
Chain of Receptor tyrosine-protein kinase erbB-3 (Homo sapiens) (P21860 whole entry, the tested form may be a part): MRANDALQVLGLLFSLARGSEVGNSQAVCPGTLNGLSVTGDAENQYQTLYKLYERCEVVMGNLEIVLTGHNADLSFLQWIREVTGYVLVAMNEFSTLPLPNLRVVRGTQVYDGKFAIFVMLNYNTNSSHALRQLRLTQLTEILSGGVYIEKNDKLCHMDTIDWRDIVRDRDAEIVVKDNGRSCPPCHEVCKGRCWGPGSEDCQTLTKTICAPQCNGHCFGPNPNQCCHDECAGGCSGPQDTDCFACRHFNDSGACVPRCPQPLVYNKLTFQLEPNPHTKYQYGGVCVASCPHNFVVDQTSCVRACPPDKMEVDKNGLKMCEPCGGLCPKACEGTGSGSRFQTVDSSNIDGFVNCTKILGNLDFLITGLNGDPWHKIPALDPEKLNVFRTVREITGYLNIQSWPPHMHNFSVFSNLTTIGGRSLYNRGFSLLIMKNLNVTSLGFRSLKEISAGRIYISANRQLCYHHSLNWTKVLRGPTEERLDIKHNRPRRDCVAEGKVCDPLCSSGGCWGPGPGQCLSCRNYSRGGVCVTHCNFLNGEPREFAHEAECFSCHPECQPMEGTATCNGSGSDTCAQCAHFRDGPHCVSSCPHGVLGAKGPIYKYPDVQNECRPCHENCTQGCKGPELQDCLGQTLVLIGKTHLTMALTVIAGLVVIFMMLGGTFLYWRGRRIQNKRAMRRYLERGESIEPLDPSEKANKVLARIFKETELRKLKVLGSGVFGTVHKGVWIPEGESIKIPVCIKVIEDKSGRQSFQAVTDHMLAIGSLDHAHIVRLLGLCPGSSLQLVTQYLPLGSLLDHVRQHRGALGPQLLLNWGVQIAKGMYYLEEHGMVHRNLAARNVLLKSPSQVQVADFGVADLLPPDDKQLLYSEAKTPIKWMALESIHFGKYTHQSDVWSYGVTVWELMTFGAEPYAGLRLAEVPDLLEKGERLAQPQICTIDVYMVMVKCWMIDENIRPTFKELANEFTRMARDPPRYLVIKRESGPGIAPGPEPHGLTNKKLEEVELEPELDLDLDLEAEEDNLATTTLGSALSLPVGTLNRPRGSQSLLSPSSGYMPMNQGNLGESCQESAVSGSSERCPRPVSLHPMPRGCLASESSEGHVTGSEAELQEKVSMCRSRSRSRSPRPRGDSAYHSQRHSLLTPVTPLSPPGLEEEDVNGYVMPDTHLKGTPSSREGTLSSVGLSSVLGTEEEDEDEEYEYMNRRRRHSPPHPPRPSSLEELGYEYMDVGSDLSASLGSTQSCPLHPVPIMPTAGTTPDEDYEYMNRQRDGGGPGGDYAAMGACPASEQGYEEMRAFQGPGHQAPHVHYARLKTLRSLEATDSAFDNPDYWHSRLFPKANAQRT
Chain of Serine/threonine-protein kinase Sgk2 (Homo sapiens) (Q9HBY8 whole entry, the tested form may be a part): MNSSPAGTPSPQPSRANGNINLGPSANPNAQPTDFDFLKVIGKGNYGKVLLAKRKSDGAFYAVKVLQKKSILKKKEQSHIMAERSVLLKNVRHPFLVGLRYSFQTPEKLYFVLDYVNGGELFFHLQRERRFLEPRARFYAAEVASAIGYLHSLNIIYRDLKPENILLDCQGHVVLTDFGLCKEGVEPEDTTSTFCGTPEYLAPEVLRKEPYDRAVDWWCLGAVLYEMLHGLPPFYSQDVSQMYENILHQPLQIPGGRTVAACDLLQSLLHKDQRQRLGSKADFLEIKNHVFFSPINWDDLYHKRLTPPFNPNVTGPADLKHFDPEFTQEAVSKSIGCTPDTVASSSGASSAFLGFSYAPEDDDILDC
Chain of Testis-specific serine/threonine-protein kinase 3 (Homo sapiens) (Q96PN8 whole entry, the tested form may be a part): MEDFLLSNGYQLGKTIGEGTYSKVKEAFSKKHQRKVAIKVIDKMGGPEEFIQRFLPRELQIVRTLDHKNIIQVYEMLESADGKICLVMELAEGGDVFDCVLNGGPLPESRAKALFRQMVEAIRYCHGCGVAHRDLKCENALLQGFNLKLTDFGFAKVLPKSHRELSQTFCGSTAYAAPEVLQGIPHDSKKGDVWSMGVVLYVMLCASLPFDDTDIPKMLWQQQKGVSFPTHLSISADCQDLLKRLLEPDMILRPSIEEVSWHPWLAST

SMILES: C=CC(=O)Nc1cc(Nc2ncc(Cl)c(Nc3ccccc3S(=O)(=O)C(C)C)n2)c(OC)cc1N(C)CCN(C)C
- Activity [1]: 65%
- Activity [2]: 88%
- Activity [3]: 91%
- Activity [4]: 46%
- Activity [5]: 95%
- Activity [6]: 62%
- Activity [7]: 97%
- Activity [8]: 0%
- Activity [9]: 88%
- Activity [10]: 71%
- Activity [11]: 94%
- Activity [12]: 100%
- Activity [13]: 0.25%
- Activity [14]: 13%
- Activity [15]: 61%
- Activity [16]: 5.6%
- Activity [17]: 100%
- Activity [18]: 68%
- Activity [19]: 59%
- IC50 (Activated CDC42 kinase 1): 13 nM
- Activity [20]: 29%
- Activity [21]: 9.9%
- Activity [22]: 98%
- Activity [23]: 100%
